Measured values taken from ChEMBL document CHEMBL5303300, “EUbOPEN Chemogenomics Library - Multiplex” (2023).
Where “and” joins values, the source holds several entries; their conditions need not be identical. Equal values may be shown once.

Experiments:
[1] = system: HEK-293T; test: Multiplex assay against HEK293T; type: toxicity, cell-based; conditions: human, number of replicates 2
In short: (§1)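 Phenotypes for tubulin, mitochondrial mass and membrane permeability are expressed as per cents of healthy-nucleus cells. Cells were stained live at seeding with Hoechst33342, BioTracker Green Microtubule Cytoskeleton Dye, MitoTracker Red and Annexin V Alexa Fluor 680, then imaged after compound addition on a CQ1 microscope at 37°C and 5% CO2. Machine-learning gating in CellPathfinder separated Hoechst high-intensity objects from normal cells, divided normal cells by nuclear state (healthy, pyknosed, fragmented) and divided pyknosed cells into mitotic or apoptotic.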

[2] = system: U2OS; test: Multiplex assay against U2OS; type: toxicity, cell-based; conditions: human, number of replicates 2; in short: as §1
[3] = 12 h, 1 µM, compound concentration 1 uM
[4] = 12 h, 10 µM, compound concentration 10 uM
[5] = 24 h, 1 µM, compound concentration 1 uM
[6] = 24 h, 10 µM, compound concentration 10 uM
[7] = 48 h, 1 µM, compound concentration 1 uM
[8] = 48 h, 10 µM, compound concentration 10 uM

For `CCCCOc1c(C(=O)c2c(F)cc(C)cc2F)c[nH]c2nncc1-2`, the “Population Apoptotic (%)” value [1, 3] was 54% and 43%, the “Population Fragmented Nuclei (%)” value [1, 3] was 3% and 2% and the “Population Healthy Nuclei (%)” value [1, 3] was 87% and 86%. For the same compound, the “Population Hoechst High Intensity Objects (%)” value [1, 3] was 7% and 6%, the “Population Membrane Permeable-Phenotype (%)” value [1, 3] was 3% and 4% and the “Population Mitochondria Different-Phenotype (%)” value [1, 3] was 11% and 7%. For the same compound, the “Population Mitotic Cells (%)” value [1, 3] was 45% and 56%, the “Population Normal (%)” value [1, 3] was 92% and 93% and the “Population Pyknosed Nuclei (%)” value [1, 3] was 9% and 11%. For the same compound, the “Population Tubulin-Different-Phenotype (%)” value [1, 3] was 58% and 46%, the “Total Cell Count” value [1, 3] was 782 and 748 and the “Population Apoptotic (%)” value [1, 4] was 50% and 64%. For the same compound, the “Population Fragmented Nuclei (%)” value [1, 4] was 3%, the “Population Healthy Nuclei (%)” value [1, 4] was 85% and 81% and the “Population Hoechst High Intensity Objects (%)” value [1, 4] was 10% and 11%. For the same compound, the “Population Membrane Permeable-Phenotype (%)” value [1, 4] was 7% and 4%, the “Population Mitochondria Different-Phenotype (%)” value [1, 4] was 17% and the “Population Mitotic Cells (%)” value [1, 4] was 50% and 35%. For the same compound, the “Population Normal (%)” value [1, 4] was 89% and 88%, the “Population Pyknosed Nuclei (%)” value [1, 4] was 11% and 14% and the “Population Tubulin-Different-Phenotype (%)” value [1, 4] was 77% and 74%. For the same compound, the “Total Cell Count” value [1, 4] was 766 and 710, the “Population Apoptotic (%)” value [1, 5] was 34% and 50% and the “Population Fragmented Nuclei (%)” value [1, 5] was 7% and 5%. The “Population Healthy Nuclei (%)” value [1, 5] was 85%, the “Population Hoechst High Intensity Objects (%)” value [1, 5] was 10% and 11% and the “Population Membrane Permeable-Phenotype (%)” value [1, 5] was 1% and 3%. For the same compound, the “Population Mitochondria Different-Phenotype (%)” value [1, 5] was 4% and 5%, the “Population Mitotic Cells (%)” value [1, 5] was 65% and 50% and the “Population Normal (%)” value [1, 5] was 89% and 88%. For the same compound, the “Population Pyknosed Nuclei (%)” value [1, 5] was 7% and 8%, the “Population Tubulin-Different-Phenotype (%)” value [1, 5] was 32% and 46% and the “Total Cell Count” value [1, 5] was 1018 and 1015. The “Population Apoptotic (%)” value [1, 6] was 59% and 67%, the “Population Fragmented Nuclei (%)” value [1, 6] was 5% and the “Population Healthy Nuclei (%)” value [1, 6] was 82% and 83%. The “Population Hoechst High Intensity Objects (%)” value [1, 6] was 9% and 10%, the “Population Membrane Permeable-Phenotype (%)” value [1, 6] was 3% and 2% and the “Population Mitochondria Different-Phenotype (%)” value [1, 6] was 5%. For the same compound, the “Population Mitotic Cells (%)” value [1, 6] was 40% and 32%, the “Population Normal (%)” value [1, 6] was 90% and 89% and the “Population Pyknosed Nuclei (%)” value [1, 6] was 11%. The “Population Tubulin-Different-Phenotype (%)” value [1, 6] was 57% and 52%, the “Total Cell Count” value [1, 6] was 954 and 851 and the “Population Fragmented Nuclei (%)” value [1, 7] was 17% and 10%. The “Population Healthy Nuclei (%)” value [1, 7] was 79% and 86%, the “Population Hoechst High Intensity Objects (%)” value [1, 7] was 16% and the “Population Membrane Permeable-Phenotype (%)” value [1, 7] was 4% and 2%. The “Population Mitochondria Different-Phenotype (%)” value [1, 7] was 1% and 2%, the “Population Mitotic Cells (%)” value [1, 7] was 88% and 65% and the “Population Normal (%)” value [1, 7] was 83%. For the same compound, the “Population Pyknosed Nuclei (%)” value [1, 7] was 2% and 3%, the “Population Tubulin-Different-Phenotype (%)” value [1, 7] was 24% and 36% and the “Total Cell Count” value [1, 7] was 1720 and 1259. For the same compound, the “Population Apoptotic (%)” value [1, 8] was 41% and 63%, the “Population Fragmented Nuclei (%)” value [1, 8] was 13% and 10% and the “Population Healthy Nuclei (%)” value [1, 8] was 82% and 86%. The “Population Hoechst High Intensity Objects (%)” value [1, 8] was 12%, the “Population Membrane Permeable-Phenotype (%)” value [1, 8] was 4% and 1% and the “Population Mitochondria Different-Phenotype (%)” value [1, 8] was 4% and 5%. For the same compound, the “Population Mitotic Cells (%)” value [1, 8] was 58% and 36%, the “Population Normal (%)” value [1, 8] was 87% and the “Population Pyknosed Nuclei (%)” value [1, 8] was 3% and 2%. The “Population Tubulin-Different-Phenotype (%)” value [1, 8] was 46% and 47%, the “Total Cell Count” value [1, 8] was 1114 and 939 and the “Population Apoptotic (%)” value [2, 3] was 54% and 60%. For the same compound, the “Population Healthy Nuclei (%)” value [2, 3] was 52% and 86%, the “Population Hoechst High Intensity Objects (%)” value [2, 3] was 0% and the “Population Membrane Permeable-Phenotype (%)” value [2, 3] was 0% and 3%. The “Population Mitochondria Different-Phenotype (%)” value [2, 3] was 0% and 1%, the “Population Mitotic Cells (%)” value [2, 3] was 45% and 40% and the “Population Normal (%)” value [2, 3] was 100%. The “Population Pyknosed Nuclei (%)” value [2, 3] was 20% and 9%, the “Population Tubulin-Different-Phenotype (%)” value [2, 3] was 89% and 86% and the “Population Apoptotic (%)” value [2, 4] was 42% and 84%. The “Population Fragmented Nuclei (%)” value [2, 4] was 19% and 8%, the “Population Healthy Nuclei (%)” value [2, 4] was 29% and 79% and the “Population Hoechst High Intensity Objects (%)” value [2, 4] was 0%. The “Population Membrane Permeable-Phenotype (%)” value [2, 4] was 2% and 1%, the “Population Mitochondria Different-Phenotype (%)” value [2, 4] was 0% and the “Population Normal (%)” value [2, 4] was 100%. The “Population Tubulin-Different-Phenotype (%)” value [2, 4] was 73% and 91%, the “Total Cell Count” value [2, 4] was 143 and 207 and the “Population Apoptotic (%)” value [2, 5] was 46% and 62%. The “Population Fragmented Nuclei (%)” value [2, 5] was 10% and 5%, the “Population Healthy Nuclei (%)” value [2, 5] was 52% and 82% and the “Population Hoechst High Intensity Objects (%)” value [2, 5] was 0%. The “Population Membrane Permeable-Phenotype (%)” value [2, 5] was 0% and 1%, the “Population Mitochondria Different-Phenotype (%)” value [2, 5] was 0% and the “Population Mitotic Cells (%)” value [2, 5] was 53% and 37%. The “Population Normal (%)” value [2, 5] was 100%.
